Results: ChEMBL document CHEMBL3992503, “Developing piperlongumine-directed glutathione S-transferase inhibitors by an electrophilicity-based strategy” (Eur J Med Chem, 2017)
pIC50, pKi: −log10 of the molar value. The source made the active and inactive calls. The calls are words filed in the database; no cut-off is given here.

Legend:
Equus caballus = species on record: Equus caballus; test: Inhibition of equine liver GST assessed as decrease in conjugation of CDNB to GSH at 100 uM preincubated with GSH for 30 mins followed by CDNB addition measured for 3 mins relative to control
Method in brief: (§1)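 CDNB–GSH conjugation by equine liver GST in 100 mM potassium phosphate pH 6.5 with 1 mM GSH. Enzyme and inhibitor preincubated 30 min at 37 °C. Reaction started with 1 mM CDNB (final) and followed at 340 nm for 3 min at 25 °C. Single-point inhibition at 100 (unit unclear); IC50 from sigmoidal fit of inhibition versus concentration.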

[1] = Inhibition of equine liver GST assessed as decrease in conjugation of CDNB to GSH preincubated with GSH for 30 mins followed by CDNB addition measured for 3 mins; set-up: species or system Equus caballus; method in brief: as §1
[2] = Electrophilicity of the compound assessed as second-oder rate constant for reaction with cysteamine under pseudo-first-oder condition at 40 uM by spectrophotometric method
Method in brief: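 Compound fixed at 40 (unit unclear) with cysteamine 0.67–9 mM in 100 mM Tris-HCl pH 7.4 containing 2 mM EDTA–ethanol (v/v 2/1), 25 °C, pseudo-first-order conditions. Decay of compound followed spectrophotometrically at its absorbance maximum; second-order constant k2 derived from these runs.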

[3] = Noncompetitive inhibition of equine liver GST using fixed GSH substrate concentration and varying levels of CDNB preincubated with GSH for 30 mins followed by CDNB addition measured for 3 mins by Lineweaver-Burk plot analysis; set-up: species or system Equus caballus
Method in brief: (§2)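 Equine liver GST in 100 mM potassium phosphate pH 6.5 with inhibitor at 0, 12.5, 25 or 50 (unit unclear). Varied substrate at 0.1–1 mM, other substrate fixed at 1 mM: GSH varied for line 1, CDNB for line 10. Preincubated 30 min at 37 °C, started with CDNB, A340 read for 3 min at 25 °C. Mean of triplicates on Lineweaver-Burk plots; Ki from intercept (CDNB) or slope (GSH) replots.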

[4] = Competitive inhibition of equine liver GST using varying levels of substrate GSH and fixed CDNB concentration preincubated with GSH for 30 mins followed by CDNB addition measured for 3 mins by Lineweaver-Burk plot analysis; set-up: species or system Equus caballus; method in brief: as §2
[5] = biological target: T1, Glutathione S-transferase Mu 1 (Homo sapiens) (UniProt P09488); test: Inhibition of GSTM1 in human A549 cells assessed as potentiation of cisplatin-induced cytotoxicity at 5 uM preincubated for 2 hrs followed by cisplatin addition measured after 48 hrs by MTT assay; format: cell-based
T1 sequence (whole entry): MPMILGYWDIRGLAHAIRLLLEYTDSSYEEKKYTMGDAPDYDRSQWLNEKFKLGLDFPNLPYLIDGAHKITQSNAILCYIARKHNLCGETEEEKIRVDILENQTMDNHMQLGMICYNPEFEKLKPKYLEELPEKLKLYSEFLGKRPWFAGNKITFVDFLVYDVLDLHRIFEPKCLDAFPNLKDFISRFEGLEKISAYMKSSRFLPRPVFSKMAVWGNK
Method in brief: (§3)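 A549 cells seeded at 3 × 10⁴ cells/mL and cultured 24 h. For line 6, DTT pretreatment (250, unit unclear) for 1 h. Compound added for 2 h, then cisplatin at 2.5, 5, 10 and 20 (unit unclear) for 48 h. MTT for 4 h at 37 °C in the dark, DMSO solubilisation, OD read at 570 nm.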

[6] = biological target: T1, Glutathione S-transferase Mu 1 (Homo sapiens); test: Inhibition of GSTM1 in human A549 cells assessed as potentiation of cisplatin-induced cytotoxicity by measuring combination index at 5 uM preincubated for 2 hrs followed by cisplatin addition measured after 48 hrs by MTT assay; format: cell-based
[7] = biological target: T1, Glutathione S-transferase Mu 1 (Homo sapiens); test: Inhibition of GSTM1 in human A549 cells assessed as potentiation of cisplatin-induced cytotoxicity at 5 uM preincubated for 2 hrs followed by cisplatin addition measured after 48 hrs in presence of DTT by MTT assay; format: cell-based; method in brief: as §3
A549 [8] = test: Inhibition of GST in human A549 cells at 25 uM after 1.5 hrs by DNs-CV probe based fluorescence microscopic method
A549 [9] = test: Inhibition of GST in human A549 cells at 25 uM after 1.5 hrs in presence of DTT by DNs-CV probe based fluorescence microscopic method

Compound	inhibition (Equus caballus)	pIC50 [1]	K [2]	pKi [3]	pKi [4]	inhibition [5]	CI [6]	inhibition [7]	inhibition (A549 [8])	inhibition (A549 [9])
C/C=C/C(=O)N1CCC=CC1=O	8.2%	< 4.00	1.21 M⁻¹ s⁻¹	–	–	–	–	–	–	–
O=C(/C=C/c1cccc(C(F)(F)F)c1)N1CCC=C(Cl)C1=O	71%	4.98	2.53 M⁻¹ s⁻¹	–	–	–	–	–	–	–
O=C(/C=C/c1ccccc1C(F)(F)F)N1CCC=C(Cl)C1=O	40.3%	< 4.00	0.67 M⁻¹ s⁻¹	–	–	–	–	–	–	–
O=C1C=CCCN1C(=O)/C=C/c1cccc(C(F)(F)F)c1	53%	4.30	1.13 M⁻¹ s⁻¹	–	–	–	–	–	–	–
COc1cc(/C=C/C(=O)C2CCC=CC2=O)cc(OC)c1OC (stereo not drawn)	50.5%	< 4.00	1.15 M⁻¹ s⁻¹	–	–	–	–	–	–	–
O=C(/C=C/c1ccc(C(F)(F)F)cc1)N1CCC=C(Cl)C1=O	74.7%	5.25	2.64 M⁻¹ s⁻¹	4.61	5.11	Active	< 1	inactive	Active	inactive
O=C1C=CCCN1C(=O)/C=C/c1ccccc1C(F)(F)F	31.5%	< 4.00	0.39 M⁻¹ s⁻¹	–	–	–	–	–	–	–
COc1cc(CCC(=O)N2CCCCC2=O)cc(OC)c1OC [TETRAHYDROPIPLARTINE]	0%	< 4.00	–	–	–	–	–	–	–	–
O=C1C=CCCN1C(=O)/C=C/c1ccc(C(F)(F)F)cc1	55.5%	4.38	1.35 M⁻¹ s⁻¹	–	–	–	–	–	–	–
COc1cc(/C=C/C(=O)N2CCCCC2=O)cc(OC)c1OC	15.4%	< 4.00	0.35 M⁻¹ s⁻¹	–	–	–	–	–	–	–
COc1cc(/C=C/C(=O)N2CCC=C(Cl)C2=O)cc(OC)c1OC	30.8%	< 4.00	0.99 M⁻¹ s⁻¹	–	–	–	–	–	–	–
COc1cc(/C=C/C(=O)N2CCC=CC2=O)cc(OC)c1OC [PIPLARTINE]	30.7%	< 4.00	0.46 M⁻¹ s⁻¹	–	–	–	–	–	inactive	–
